Structures are written as SMILES.

The target in experiment [1] is Vitamin D3 receptor (Homo sapiens) (UniProt P11473). Kind of experiment: Activity at human VDR assessed as transcriptional activation in COS cells after 24 hrs by luciferase reporter gene assay relative to 1-alpha,25-(OH)2D3.
The test system of experiment [2] is Osteoclast. Put plainly: Increase in osteoclast formation in mouse primary osteoclast cocultured cells. The experiment is classed as functional, cell-based. An outline of the steps: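 Tibial marrow cells (1.5×10^5/well) from 5–8-wk male ddY mice were cocultured with primary calvarial cells (3×10^3/well) from newborn ddY mice. Culture was 7 days in α-MEM with 10% FBS and compound at 10^-8 to 10^-12 M, with medium renewed on day 3. Cells were formaldehyde-fixed and TRAP-stained, and TRAP-positive cells with ≥3 nuclei counted microscopically as osteoclasts.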

The target of experiment [3] is T1, Vitamin D3 receptor (Rattus norvegicus) (UniProt P13053).
T1 sequence (whole entry): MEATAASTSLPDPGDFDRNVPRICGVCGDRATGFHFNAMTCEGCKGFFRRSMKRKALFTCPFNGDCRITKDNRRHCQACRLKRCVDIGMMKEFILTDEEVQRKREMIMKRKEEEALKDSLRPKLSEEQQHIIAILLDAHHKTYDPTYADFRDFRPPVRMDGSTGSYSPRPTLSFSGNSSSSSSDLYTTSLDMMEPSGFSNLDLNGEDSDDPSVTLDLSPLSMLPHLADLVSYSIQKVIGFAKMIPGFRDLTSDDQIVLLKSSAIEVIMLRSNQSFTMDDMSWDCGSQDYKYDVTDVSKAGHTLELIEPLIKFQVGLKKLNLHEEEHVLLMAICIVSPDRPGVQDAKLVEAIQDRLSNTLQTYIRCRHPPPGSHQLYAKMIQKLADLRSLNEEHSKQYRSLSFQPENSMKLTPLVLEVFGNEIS
Put plainly: Displacement of [3H]1-alpha,25-(OH)2D3 from rat recombinant VDR ligand-binding domain relative to 1-alpha,25-(OH)2D3. An outline of the steps:
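His-tagged rat VDR LBD (aa 115–423) was expressed in E. coli and the sonicated lysate diluted ~1000-fold in 50 mM Tris pH 7.5 (100 mM KCl, 5 mM DTT, 0.5% CHAPS, 100 µg/ml BSA). It was incubated with [3H]-1α,25-(OH)2D3 (~5000 dpm) at 4 °C for 18 h. Free ligand was removed with dextran-coated charcoal (30 min, 4 °C) and centrifugation, and the supernatant counted. At least two runs, in duplicate.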

For the compound `CCC(O)(CC)CCCCCS[C@@H](C)C1=CCC2/C(=C/C=C3C[C@@H](O)C[C@H](O)C3)CCC[C@]12C` (stereo not given in full), in experiment [1], the Activity was 2%.

For the compound `CCC(O)(CC)CCS[C@@H](C)C1=CCC2/C(=C/C=C3C[C@@H](O)C[C@H](O)C3)CCC[C@]12C` (stereo not given in full), the Activity entry in experiment [2] was “Dose-dependent effect”; in experiment [3] it was 100%; in experiment [1] it was 2000%.

On to `CCC(O)(CC)CCCS[C@H](C)C1=CCC2/C(=C/C=C3C[C@@H](O)C[C@H](O)C3)CCC[C@]12C` (stereo not given in full), for which the values for the Activity result in experiment [2], in experiment [3] and in experiment [1] were “Dose-dependent effect”, 8% and 20%, respectively.

Consider `CCC(O)(CC)CS[C@@H](C)C1=CCC2/C(=C/C=C3C[C@@H](O)C[C@H](O)C3)CCC[C@]12C` (stereo not given in full), for which the results for the Activity entry in experiment [2], in experiment [3] and in experiment [1] were “Dose-dependent effect”, 60% and 104%, respectively.

On to `CCC(O)(CC)CCCS[C@@H](C)C1=CCC2/C(=C/C=C3C[C@@H](O)C[C@H](O)C3)CCC[C@]12C` (stereo not given in full), for which the Activity result in experiment [2] was “Dose-dependent effect”; in experiment [3], 100%; in experiment [1], 2000%.

As for `CCC(O)(CC)CS[C@H](C)C1=CCC2/C(=C/C=C3C[C@@H](O)C[C@H](O)C3)CCC[C@]12C` (stereo not given in full), the Activity entry in experiment [2] is “Dose-dependent effect”; in experiment [3] it was 6%; in experiment [1], 9%.

In the case of `CCC(O)(CC)CCS[C@H](C)C1=CCC2/C(=C/C=C3C[C@@H](O)C[C@H](O)C3)CCC[C@]12C` (stereo not given in full), the Activity result in experiment [2] was “Dose-dependent effect”; in experiment [3] it was 4%; in experiment [1], 27%.

With `CCC(O)(CC)CCCCS[C@@H](C)C1=CCC2/C(=C/C=C3C[C@@H](O)C[C@H](O)C3)CCC[C@]12C` (stereo not given in full), in experiment [1], the Activity was 1%.

Source of the values: ChEMBL document CHEMBL1143124, “Synthesis and structure-activity relationships of 16-ene-22-thia-1alpha,25-dihydroxy-26,27-dimethyl-19-norvitamin D3 analogs having side chains of different sizes” (Bioorg Med Chem, 2008).
